Results from ChEMBL document CHEMBL4406904, “Design, synthesis and biological activity of a novel ethylenediamine derivatives as H1 receptor antagonists” (Bioorg Med Chem, 2019).
Activity calls are given as the source filed them. The calls are words filed in the database; no cut-off is given here.

Legend:
[1] = Dissociation constant, pKa of the compound; type: physicochemical
RBL-2H3 [2] = experiment: Antiallergic activity in rat RBL2H3 cells assessed as inhibition of C48/80-induced mast cell degranulation preincubated with compound for 30 mins and then treated with C48/80 for 1 hr by neutral red dye based method; type: functional
In short: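 RBL-2H3 cells seeded at 3×10⁵/mL and left overnight at 37 °C, 5% CO₂ to adhere. Medium discarded and cells stained with 0.5% neutral red for 3 min. Degranulated cells counted per 100 mast cells. IC50 taken as the concentration giving half-maximal degranulation. DMSO blank.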

RBL-2H3 [3] = experiment: Antiallergic activity in rat RBL2H3 cells assessed as inhibition of C48/80-induced histamine release preincubated with compound for 30 mins followed by C48/80 stimulation for 1 hr; type: functional, cell-based
In short: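 RBL-2H3 cells seeded at 3×10⁵/mL and adhered overnight at 37 °C, 5% CO₂. Histamine in the supernatant derivatized with o-phthalaldehyde after HCl/NaOH addition. IC50 is the concentration halving histamine release. DMSO blank.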

[4] = Lipid/water partition co-efficient, log P of the compound; type: physicochemical
RBL-2H3 [5] = experiment: Antiallergic activity in IgE/Ag-stimulated rat RBL2H3 cells assessed as inhibition of HSA-induced beta-hexosaminidase release preincubated with compound for 30 mins and then stimulated with HSA for 15 mins followed by incubation with P-nitrophenyl-N-acetyl-beta-D-glucosaminide for 2 hrs; type: functional, cell-based
In short: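 RBL-2H3 cells (3×10⁵/mL) sensitized overnight with anti-DNP IgE at 150 ng·mL⁻¹, then washed twice in PIPES buffer pH 7.0 with glucose and 0.2% BSA. Compound applied for 30 min at 37 °C, then DNP-HSA 20 ng·mL⁻¹ for 15 min; stopped on ice. Supernatant incubated with p-nitrophenyl-N-acetyl-β-D-glucosaminide in citrate pH 4.6 for 2 h at 37 °C. Stopped with carbonate pH 10.2; A405 read. IC50 derived.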

Cavia porcellus [6] = experiment: In vivo antiallergic activity in histamine-induced bronchospasm guinea pig model assessed as duration of convulsions at 20 mg/kg, po by Van Arman method; type: functional
In short: (§1)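 Male guinea pigs (220–260 g), fasted 24 h with water, six per group. Compound given orally at 20 mg·kg⁻¹ in 1% CMC-Na. Animals then exposed in a closed cage to aerosolized 0.3% histamine chloride (5 mL). Convulsion (preconvulsion) time recorded; stable beyond 10 min counted as protected. Protection % derived from mean time versus control.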

[7] = Acute toxicity in ip dosed histamine-induced bronchospasm guinea pig model; type: organism-based, Cavia porcellus; settings: in vivo
Cavia porcellus [8] = experiment: In vivo antiallergic activity in guinea pig assessed as protection against histamine-induced bronchospasm at 20 mg/kg, po by Van Arman method relative to control; type: functional; in short: as §1
Mus musculus = experiment: Antiallergic activity in mouse assessed as inhibition of histamine-induced increase in capillary permeability by measuring Evans blue dye concentration at 20 mg/kg administered via gavage for 1 week followed by Evans blue dye injection immediately after subcutaneous histamine injection and measured after 15 mins by UV spectrophotometric analysis; type: functional
In short: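 Mice (20–22 g), 10 per group, half male and half female. Compound suspension gavaged at 20 mg·kg⁻¹ for one week; model group given 0.5% CMC-Na. Backs depilated with 8% sodium sulfide the day before. Histamine phosphate 0.1% (50 μL) injected subcutaneously, with 0.5% Evans blue (25 mg·kg⁻¹) given i.v. via tail vein. Killed after 15 min. Stained skin extracted in acetone–saline for 48 h, centrifuged, OD read at 610 nm.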

[9] = target: Histamine H1 receptor (Homo sapiens) (UniProt P35367); experiment: Binding affinity to H1 receptor (unknown origin) at 0.10 umol/L
Sequence of Histamine H1 receptor (Homo sapiens) (P35367 whole entry): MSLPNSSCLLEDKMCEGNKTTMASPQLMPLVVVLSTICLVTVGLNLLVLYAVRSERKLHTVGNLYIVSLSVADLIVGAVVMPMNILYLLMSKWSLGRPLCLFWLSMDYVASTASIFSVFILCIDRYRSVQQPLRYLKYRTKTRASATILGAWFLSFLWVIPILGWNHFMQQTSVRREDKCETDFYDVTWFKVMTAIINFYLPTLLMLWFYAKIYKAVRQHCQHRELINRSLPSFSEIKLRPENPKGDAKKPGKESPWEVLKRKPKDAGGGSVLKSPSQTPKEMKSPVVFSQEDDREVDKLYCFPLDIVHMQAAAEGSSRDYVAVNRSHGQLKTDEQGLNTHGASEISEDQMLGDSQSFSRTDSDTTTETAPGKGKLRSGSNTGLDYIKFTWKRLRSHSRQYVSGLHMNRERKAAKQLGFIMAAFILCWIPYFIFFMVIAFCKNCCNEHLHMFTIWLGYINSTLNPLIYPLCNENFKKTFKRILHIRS

Cavia porcellus [10] = experiment: In vivo antiallergic activity in guinea pig assessed as protection against histamine-induced bronchospasm at 20 mg/kg by Van Arman method relative to control
Cavia porcellus [11] = experiment: In vivo antiallergic activity in histamine-induced bronchospasm guinea pig model assessed as duration of convulsions at 20 mg/kg by Van Arman method

COc1ccc(CN(CCN(C)C)c2ccc(N)cn2)cc1
pKa [1]: 9.4 | IC50 (RBL-2H3 [2]): 1340 nM | IC50 (RBL-2H3 [3]): 2110 nM | logP [4]: 2.56 | IC50 (RBL-2H3 [5]): 4090 nM

COc1ccc(CN(CCN(C)C)c2ccc(N)cc2)cc1
pKa [1]: 9.8 | IC50 (RBL-2H3 [2]): 2310 nM | IC50 (RBL-2H3 [3]): 4060 nM | logP [4]: 3.13 | IC50 (RBL-2H3 [5]): 8010 nM

COc1ccc(CN(CCN(C)C)c2ccc(Cl)cc2)cc1
Time (Cavia porcellus [6]): 376.58 s | LD50 [7]: 414 mg/kg | pKa [1]: 9.6 | IC50 (RBL-2H3 [2]): 18.1 nM | IC50 (RBL-2H3 [3]): 40.2 nM | Activity (Cavia porcellus [8]): 75.32% | Activity (Mus musculus): 65.34 mg/L | Activity [9]: Active | logP [4]: 4.47 | IC50 (RBL-2H3 [5]): 71.2 nM

COc1ccc(CCN(CCN(C)C)c2ccc(N)cn2)cc1
pKa [1]: 9.6 | IC50 (RBL-2H3 [2]): 1210 nM | IC50 (RBL-2H3 [3]): 1910 nM | logP [4]: 2.79 | IC50 (RBL-2H3 [5]): 4010 nM

COc1ccc(CCN(CCN(C)C)c2ccc(Cl)cc2)cc1
pKa [1]: 9.5 | IC50 (RBL-2H3 [2]): 89.2 nM | IC50 (RBL-2H3 [3]): 141 nM | logP [4]: 4.78 | IC50 (RBL-2H3 [5]): 261 nM

COc1ccc(CCN2CCC(Nc3nc4ccccc4n3Cc3ccc(F)cc3)CC2)cc1 [ASTEMIZOLE]
IC50 (RBL-2H3 [2]): 53.3 nM | IC50 (RBL-2H3 [3]): 81.9 nM | IC50 (RBL-2H3 [5]): 156 nM

COc1ccc(CCN(CCN(C)C)c2ccc(N)cc2)cc1
pKa [1]: 9.8 | IC50 (RBL-2H3 [2]): 2230 nM | IC50 (RBL-2H3 [3]): 4010 nM | logP [4]: 3.43 | IC50 (RBL-2H3 [5]): 7960 nM

COc1ccc(CCN(CCN(C)C)c2ccccn2)cc1
pKa [1]: 9.5 | IC50 (RBL-2H3 [2]): 129 nM | IC50 (RBL-2H3 [3]): 159 nM | logP [4]: 3.59 | IC50 (RBL-2H3 [5]): 319 nM

COc1ccc(CN(CCN(C)C)c2ccc(Cl)cn2)cc1
Time (Cavia porcellus [6]): 398.69 s | LD50 [7]: 324 mg/kg | pKa [1]: 9.5 | IC50 (RBL-2H3 [2]): 10.6 nM | IC50 (RBL-2H3 [3]): 19.2 nM | Activity (Cavia porcellus [8]): 79.74% | Activity (Mus musculus): 71.26 mg/L | Activity [9]: Active | logP [4]: 3.87 | IC50 (RBL-2H3 [5]): 45.5 nM

COc1ccc(CN(CCN(C)C)c2ccc(C)cc2)cc1
Time (Cavia porcellus [6]): 348.1 s | LD50 [7]: 401 mg/kg | pKa [1]: 9.8 | IC50 (RBL-2H3 [2]): 55.3 nM | IC50 (RBL-2H3 [3]): 89.1 nM | Activity (Cavia porcellus [8]): 69.62% | Activity (Mus musculus): 53.59 mg/L | Activity [9]: Active | logP [4]: 4.43 | IC50 (RBL-2H3 [5]): 141 nM

COc1ccc(CCN(CCN(C)C)c2ccc(Cl)cn2)cc1
Time (Cavia porcellus [6]): 351.1 s | LD50 [7]: 335 mg/kg | pKa [1]: 9.4 | IC50 (RBL-2H3 [2]): 45.3 nM | IC50 (RBL-2H3 [3]): 53.1 nM | Activity (Cavia porcellus [8]): 70.22% | Activity (Mus musculus): 55.67 mg/L | Activity [9]: Active | logP [4]: 4.16 | IC50 (RBL-2H3 [5]): 72.1 nM

COc1ccc(CN(CCN(C)C)c2ccccc2)cc1
pKa [1]: 9.7 | IC50 (RBL-2H3 [2]): 143 nM | IC50 (RBL-2H3 [3]): 243 nM | logP [4]: 3.9 | IC50 (RBL-2H3 [5]): 411 nM

COc1ccc(CN(CCN(C)C)c2ccc(C)cn2)cc1
Time (Cavia porcellus [6]): 371.28 s | LD50 [7]: 335 mg/kg | pKa [1]: 9.6 | IC50 (RBL-2H3 [2]): 28.9 nM | IC50 (RBL-2H3 [3]): 48.6 nM | Activity (Cavia porcellus [8]): 74.26% | Activity (Mus musculus): 62.16 mg/L | Activity [9]: Active | logP [4]: 3.79 | IC50 (RBL-2H3 [5]): 61.2 nM

COc1ccc(CCN(CCN(C)C)c2ccc(C)cn2)cc1
pKa [1]: 9.5 | IC50 (RBL-2H3 [2]): 83.9 nM | IC50 (RBL-2H3 [3]): 102 nM | logP [4]: 4.06 | IC50 (RBL-2H3 [5]): 211 nM

COc1ccc(CCN(CCN(C)C)c2ccccc2)cc1
pKa [1]: 9.6 | IC50 (RBL-2H3 [2]): 306 nM | IC50 (RBL-2H3 [3]): 516 nM | logP [4]: 4.21 | IC50 (RBL-2H3 [5]): 1030 nM

COc1ccc(CN(CCN(C)C)c2ccccn2)cc1 [PYRILAMINE]
pKa [1]: 9.7 | IC50 (RBL-2H3 [2]): 81.5 nM | IC50 (RBL-2H3 [3]): 92.6 nM | logP [4]: 3.32 | IC50 (RBL-2H3 [5]): 132 nM

COc1ccc(CCN(CCN(C)C)c2ccc(C)cc2)cc1
pKa [1]: 9.7 | IC50 (RBL-2H3 [2]): 153 nM | IC50 (RBL-2H3 [3]): 289 nM | logP [4]: 4.68 | IC50 (RBL-2H3 [5]): 561 nM

CN(C)CCC(c1ccc(Cl)cc1)c1ccccn1 (centres undefined) [CHLORPHENIRAMINE]
IC50 (RBL-2H3 [2]): 31.8 nM | IC50 (RBL-2H3 [3]): 53.6 nM | Activity (Mus musculus): 56.13 mg/L | Activity (Cavia porcellus [10]): 73.43% | IC50 (RBL-2H3 [5]): 121 nM | Time (Cavia porcellus [11]): 367.16 s
